According to ChEMBL document CHEMBL5120858, “Structure-activity relationship and antitumor activity of 1,4-pyrazine-containing inhibitors of histone acetyltransferases P300/CBP” (Eur J Med Chem, 2022):
Activity calls are given as the source filed them. No cut-off for these calls is given here.

Tests used:
[1] = target: T1, Histone acetyltransferase p300 (Homo sapiens, UniProt Q09472); experiment: Inhibition of human p300 HAT domain (1195 to 1673 residues) using histone H3 peptide and acetyl-coA as substrates preincubated for 10 mins followed by substrate addition and measured after 30 mins by beckman scintillation counting analysis
Summary of the method: (§1)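 Radiometric HAT assay. Enzyme at 10 nM was preincubated with graded compound for 10 min at 25 °C in 50 mM phosphate pH 7.0 with 0.01% Brij-35. Reaction started with H3 (1-21) peptide (20 μM) plus Ac-CoA (1 μM ³H-Ac-CoA + 19 μM unlabelled) and run 30 min at 25 °C. Stopped with formic acid, spotted on P81 paper, washed with NaHCO₃ and scintillation counted. IC₅₀ from sigmoidal fit, mean of ≥3 experiments.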

[2] = target: T1, Histone acetyltransferase p300; experiment: Inhibition of human p300 HAT domain (1195 to 1673 residues) at 10 uM using histone H3 peptide and acetyl-coA as substrates preincubated for 10 mins followed by substrate addition and measured after 30 mins by beckman scintillation counting analysis relative to control; details: time 40.0 min
Summary of the method: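 Single-concentration screen at 10 μM in the radiometric p300 HAT domain assay: enzyme 10 nM, pH 7.0 phosphate/Brij-35, 10 min preincubation, then H3(1-21) peptide 20 μM plus ³H/unlabelled Ac-CoA (20 μM total), 30 min at 25 °C. Filter-bound ³H-acetylated peptide was counted, and the value is given as % inhibition.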

[3] = target: T1, Histone acetyltransferase p300; experiment: Inhibition of biotinylated histone H4 peptide binding to His-tagged human p300 HAT domain (1195 to 1673 residues) assessed as reduction in alpha signal incubated for 1 hr by amplified luminescent proximity homogeneous assay
Summary of the method: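 AlphaScreen binding assay in PBS with 0.5% BSA: His6-tagged p300 HAT (125 nM) on nickel chelate acceptor beads and biotinylated H4 peptide (30 nM) on streptavidin donor beads, with a dilution series of compound. After 1 h, signal was read with excitation at 680 nm and emission at 570 nm, and IC50 came from a sigmoidal dose-response fit.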

Kasumi 1 [4] = experiment: Inhibition of histone H3 acetylation at lysine 9 residue in human Kasumi 1 cells incubated for 12 hrs by Western blot analysis; assay type: functional, cell-based; details: dose 5-10 µM, DDE = dose-dependent effect
Summary of the method: (§2)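 Kasumi-1 cells (10⁶ per well) exposed to a range of compound concentrations for 12 h. Total histones extracted and 2 μg protein resolved by SDS-PAGE, then transferred to PVDF. Blots probed with antibodies to H3K9Ac, H3K18Ac, H3K27Ac and total H3, with anti-rabbit IgG secondary.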

Kasumi 1 [5] = experiment: Inhibition of histone H3 acetylation at lysine 27 residue in human Kasumi 1 cells incubated for 12 hrs by Western blot analysis; assay type: functional, cell-based; details: dose 5-10 µM, DDE = dose-dependent effect; summary of the method: as §2
MDA-MB-231 [6] = experiment: Antiproliferative activity against human MDA-MB-231 cells assessed as reduction in cell growth incubated for 3 to 5 days by CellTiter-Glo luminescent cell viability assay; assay type: functional, cell-based
PC-3 [7] = experiment: Antiproliferative activity against human PC-3 cells assessed as reduction in cell growth incubated for 3 to 5 days by CellTiter-Glo luminescent cell viability assay; assay type: functional, cell-based
LNCaP [8] = experiment: Antiproliferative activity against human LNCaP cells assessed as reduction in cell growth incubated for 3 to 5 days by CellTiter-Glo luminescent cell viability assay; assay type: functional, cell-based
MOLM-13 [9] = experiment: Antiproliferative activity against human MOLM-13 cells assessed as reduction in cell growth incubated for 3 to 5 days by CellTiter-Glo luminescent cell viability assay; assay type: functional, cell-based
RPMI-8226 [10] = experiment: Antiproliferative activity against human RPMI-8226 cells assessed as reduction in cell growth incubated for 3 to 5 days by CellTiter-Glo luminescent cell viability assay; assay type: functional, cell-based
CREB-binding protein = CREB-binding protein (Homo sapiens, UniProt Q92793); experiment: Inhibition of human CBP-HAT domain using histone H3 peptide and acetyl-coA as substrates preincubated for 10 mins followed by substrate addition and measured after 30 mins by beckman scintillation counting analysis; summary of the method: as §1
[11] = target: Histone acetyltransferase KAT2B (Homo sapiens, UniProt Q92831); experiment: Inhibition of human PCAF using histone H3 peptide and acetyl-coA as substrates preincubated for 10 mins followed by substrate addition and measured after 30 mins by beckman scintillation counting analysis; summary of the method: as §1
[12] = target: Histone acetyltransferase KAT6A (Homo sapiens, UniProt Q92794); experiment: Inhibition of human Myst3 using histone H3 peptide and acetyl-coA as substrates preincubated for 10 mins followed by substrate addition and measured after 30 mins by beckman scintillation counting analysis; summary of the method: as §1
Kasumi 1 [13] = experiment: Inhibition of histone H3 acetylation at lysine 9 residue in human Kasumi 1 cells at 5 to 10 uM incubated for 12 hrs by Western blot analysis; assay type: functional, cell-based; details: dose 5-10 µM
Summary of the method: (§3)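 Kasumi-1 leukemia cells (10⁶ per well) were treated 12 h with a range of compound concentrations. Total histones were extracted, and 2 μg was resolved by SDS-PAGE and transferred to PVDF. Blots were probed for H3K9ac, H3K18ac, H3K27ac and total H3, with anti-rabbit IgG secondary.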

Kasumi 1 [14] = experiment: Inhibition of histone H3 acetylation at lysine 27 residue in human Kasumi 1 cells at 5 to 10 uM incubated for 12 hrs by Western blot analysis; assay type: functional, cell-based; details: dose 5-10 µM; summary of the method: as §3
Kasumi 1 [15] = experiment: Inhibition of histone H3 acetylation at lysine 18 residue in human Kasumi 1 cells incubated for 12 hrs by Western blot analysis; assay type: functional, cell-based; details: dose 5-10 µM, DDE = dose-dependent effect; summary of the method: as §3
MCF7 = experiment: Antiproliferative activity against human MCF7 cells assessed as reduction in cell growth incubated for 5 days by XTT assay; assay type: functional, cell-based; details: MCF7, 120 h
Summary of the method: (§4)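 Solid tumour cells were seeded at 10⁵ per well in DMEM with 10% FBS and penicillin/streptomycin and allowed to attach overnight. They were then exposed to increasing compound concentrations for 5 days. Viability was read by XTT, and EC50 came from dose-response curves.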

PANC-1 = experiment: Antiproliferative activity against human PANC-1 cells assessed as reduction in cell growth incubated for 5 days by XTT assay; assay type: functional, cell-based; details: PANC-1, 120 h; summary of the method: as §4
[16] = Antiproliferative activity against human MDA-Panc-28 cells assessed as reduction in cell growth incubated for 5 days by XTT assay; assay type: functional, cell-based; details: MDA-Panc-28, 120 h; summary of the method: as §4
MOLM-13 [17] = experiment: Antiproliferative activity against human MOLM-13 cells assessed as reduction in cell growth incubated for 5 days by XTT assay; assay type: functional, cell-based; details: MOLM-13, 120 h
Summary of the method: (§5)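 Blood cancer cells were plated at 10⁶ per well in RPMI-1640 with 20% FBS and penicillin/streptomycin and grown with increasing compound concentrations at 37 °C, 5% CO₂. Viability was measured by XTT, and EC50 was calculated from dose-response curves.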

MV4-11 = experiment: Antiproliferative activity against human MV4-11 cells assessed as reduction in cell growth incubated for 5 days by XTT assay; assay type: functional, cell-based; details: MV4-11, 120 h; summary of the method: as §5
RPMI-8226 [18] = experiment: Antiproliferative activity against human RPMI-8226 cells assessed as reduction in cell growth incubated for 5 days by XTT assay; assay type: functional, cell-based; details: RPMI-8226, 120 h; summary of the method: as §5
MDA-MB-231 [19] = experiment: Antiproliferative activity against human MDA-MB-231 cells assessed as reduction in cell growth incubated for 5 days by XTT assay; assay type: functional, cell-based; details: MDA-MB-231, 120 h
LNCaP [20] = experiment: Antiproliferative activity against human LNCaP cells assessed as reduction in cell growth incubated for 5 days by XTT assay; assay type: functional, cell-based; details: 120 h; summary of the method: as §4
PC-3 [21] = experiment: Antiproliferative activity against human PC-3 cells assessed as reduction in cell growth incubated for 5 days by XTT assay; assay type: functional, cell-based; details: PC-3, 120 h

T1 sequence (Q09472 whole entry, the tested form may be a part): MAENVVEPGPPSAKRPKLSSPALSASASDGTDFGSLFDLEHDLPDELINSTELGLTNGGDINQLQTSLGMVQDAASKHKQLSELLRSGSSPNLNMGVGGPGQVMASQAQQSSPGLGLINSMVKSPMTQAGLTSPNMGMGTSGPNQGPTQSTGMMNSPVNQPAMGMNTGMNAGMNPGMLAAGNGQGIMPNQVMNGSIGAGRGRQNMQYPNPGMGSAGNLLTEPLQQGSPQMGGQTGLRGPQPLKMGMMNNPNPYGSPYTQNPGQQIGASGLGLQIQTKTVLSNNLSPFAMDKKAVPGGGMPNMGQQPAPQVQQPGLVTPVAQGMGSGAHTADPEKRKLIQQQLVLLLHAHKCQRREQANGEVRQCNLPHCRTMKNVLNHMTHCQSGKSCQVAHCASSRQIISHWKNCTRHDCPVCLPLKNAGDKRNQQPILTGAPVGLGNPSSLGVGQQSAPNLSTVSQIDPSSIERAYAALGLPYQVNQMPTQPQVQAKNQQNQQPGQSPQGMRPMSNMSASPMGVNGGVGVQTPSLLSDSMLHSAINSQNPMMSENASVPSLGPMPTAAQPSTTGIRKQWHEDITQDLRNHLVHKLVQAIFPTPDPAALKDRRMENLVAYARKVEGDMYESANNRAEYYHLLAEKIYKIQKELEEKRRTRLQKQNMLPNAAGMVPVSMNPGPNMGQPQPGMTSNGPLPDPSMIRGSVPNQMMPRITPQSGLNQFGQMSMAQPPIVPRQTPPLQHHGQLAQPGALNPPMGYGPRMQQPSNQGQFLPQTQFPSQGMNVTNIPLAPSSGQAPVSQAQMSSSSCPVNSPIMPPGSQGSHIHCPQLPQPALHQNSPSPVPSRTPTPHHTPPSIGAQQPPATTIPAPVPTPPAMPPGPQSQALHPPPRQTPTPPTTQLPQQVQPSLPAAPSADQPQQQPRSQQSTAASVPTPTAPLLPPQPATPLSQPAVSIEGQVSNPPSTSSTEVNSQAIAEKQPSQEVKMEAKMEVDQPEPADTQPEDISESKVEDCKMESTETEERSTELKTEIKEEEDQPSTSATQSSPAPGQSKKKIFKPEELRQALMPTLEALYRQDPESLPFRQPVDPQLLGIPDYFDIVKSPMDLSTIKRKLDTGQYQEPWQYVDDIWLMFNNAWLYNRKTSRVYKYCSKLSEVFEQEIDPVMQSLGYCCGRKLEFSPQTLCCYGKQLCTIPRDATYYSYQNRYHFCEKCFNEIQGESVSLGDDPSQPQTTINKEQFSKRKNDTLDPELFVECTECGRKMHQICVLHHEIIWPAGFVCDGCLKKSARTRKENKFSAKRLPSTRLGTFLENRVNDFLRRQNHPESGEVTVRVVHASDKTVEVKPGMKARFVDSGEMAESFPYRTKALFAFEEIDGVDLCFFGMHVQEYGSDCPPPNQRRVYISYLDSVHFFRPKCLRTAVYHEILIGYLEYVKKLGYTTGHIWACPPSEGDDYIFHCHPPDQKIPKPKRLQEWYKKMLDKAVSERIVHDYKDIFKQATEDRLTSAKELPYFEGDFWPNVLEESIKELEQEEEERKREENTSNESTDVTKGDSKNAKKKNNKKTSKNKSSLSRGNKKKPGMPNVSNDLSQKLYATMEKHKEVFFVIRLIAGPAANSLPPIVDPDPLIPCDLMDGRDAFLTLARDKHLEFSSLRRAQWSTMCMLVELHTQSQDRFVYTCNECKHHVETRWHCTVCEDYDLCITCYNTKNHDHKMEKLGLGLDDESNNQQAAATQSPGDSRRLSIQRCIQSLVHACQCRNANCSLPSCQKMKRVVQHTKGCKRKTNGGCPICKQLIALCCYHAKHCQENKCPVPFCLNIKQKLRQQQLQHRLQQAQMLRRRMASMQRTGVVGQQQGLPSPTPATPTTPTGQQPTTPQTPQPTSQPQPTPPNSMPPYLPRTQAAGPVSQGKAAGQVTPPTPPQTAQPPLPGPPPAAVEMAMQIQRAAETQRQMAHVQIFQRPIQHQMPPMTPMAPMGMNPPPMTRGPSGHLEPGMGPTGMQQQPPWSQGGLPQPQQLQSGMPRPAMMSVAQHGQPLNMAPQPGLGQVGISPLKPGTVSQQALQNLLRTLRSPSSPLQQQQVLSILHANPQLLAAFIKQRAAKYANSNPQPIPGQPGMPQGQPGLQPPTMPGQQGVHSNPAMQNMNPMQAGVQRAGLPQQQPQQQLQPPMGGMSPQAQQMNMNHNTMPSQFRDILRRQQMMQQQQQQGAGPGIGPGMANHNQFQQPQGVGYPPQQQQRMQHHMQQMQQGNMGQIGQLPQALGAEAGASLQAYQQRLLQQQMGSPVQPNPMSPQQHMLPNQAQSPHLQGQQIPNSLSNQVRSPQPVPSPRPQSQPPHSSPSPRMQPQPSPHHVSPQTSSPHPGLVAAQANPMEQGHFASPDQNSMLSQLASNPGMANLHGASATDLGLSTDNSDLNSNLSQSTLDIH
CREB-binding protein, sequence (Q92793 whole entry, the tested form may be a part): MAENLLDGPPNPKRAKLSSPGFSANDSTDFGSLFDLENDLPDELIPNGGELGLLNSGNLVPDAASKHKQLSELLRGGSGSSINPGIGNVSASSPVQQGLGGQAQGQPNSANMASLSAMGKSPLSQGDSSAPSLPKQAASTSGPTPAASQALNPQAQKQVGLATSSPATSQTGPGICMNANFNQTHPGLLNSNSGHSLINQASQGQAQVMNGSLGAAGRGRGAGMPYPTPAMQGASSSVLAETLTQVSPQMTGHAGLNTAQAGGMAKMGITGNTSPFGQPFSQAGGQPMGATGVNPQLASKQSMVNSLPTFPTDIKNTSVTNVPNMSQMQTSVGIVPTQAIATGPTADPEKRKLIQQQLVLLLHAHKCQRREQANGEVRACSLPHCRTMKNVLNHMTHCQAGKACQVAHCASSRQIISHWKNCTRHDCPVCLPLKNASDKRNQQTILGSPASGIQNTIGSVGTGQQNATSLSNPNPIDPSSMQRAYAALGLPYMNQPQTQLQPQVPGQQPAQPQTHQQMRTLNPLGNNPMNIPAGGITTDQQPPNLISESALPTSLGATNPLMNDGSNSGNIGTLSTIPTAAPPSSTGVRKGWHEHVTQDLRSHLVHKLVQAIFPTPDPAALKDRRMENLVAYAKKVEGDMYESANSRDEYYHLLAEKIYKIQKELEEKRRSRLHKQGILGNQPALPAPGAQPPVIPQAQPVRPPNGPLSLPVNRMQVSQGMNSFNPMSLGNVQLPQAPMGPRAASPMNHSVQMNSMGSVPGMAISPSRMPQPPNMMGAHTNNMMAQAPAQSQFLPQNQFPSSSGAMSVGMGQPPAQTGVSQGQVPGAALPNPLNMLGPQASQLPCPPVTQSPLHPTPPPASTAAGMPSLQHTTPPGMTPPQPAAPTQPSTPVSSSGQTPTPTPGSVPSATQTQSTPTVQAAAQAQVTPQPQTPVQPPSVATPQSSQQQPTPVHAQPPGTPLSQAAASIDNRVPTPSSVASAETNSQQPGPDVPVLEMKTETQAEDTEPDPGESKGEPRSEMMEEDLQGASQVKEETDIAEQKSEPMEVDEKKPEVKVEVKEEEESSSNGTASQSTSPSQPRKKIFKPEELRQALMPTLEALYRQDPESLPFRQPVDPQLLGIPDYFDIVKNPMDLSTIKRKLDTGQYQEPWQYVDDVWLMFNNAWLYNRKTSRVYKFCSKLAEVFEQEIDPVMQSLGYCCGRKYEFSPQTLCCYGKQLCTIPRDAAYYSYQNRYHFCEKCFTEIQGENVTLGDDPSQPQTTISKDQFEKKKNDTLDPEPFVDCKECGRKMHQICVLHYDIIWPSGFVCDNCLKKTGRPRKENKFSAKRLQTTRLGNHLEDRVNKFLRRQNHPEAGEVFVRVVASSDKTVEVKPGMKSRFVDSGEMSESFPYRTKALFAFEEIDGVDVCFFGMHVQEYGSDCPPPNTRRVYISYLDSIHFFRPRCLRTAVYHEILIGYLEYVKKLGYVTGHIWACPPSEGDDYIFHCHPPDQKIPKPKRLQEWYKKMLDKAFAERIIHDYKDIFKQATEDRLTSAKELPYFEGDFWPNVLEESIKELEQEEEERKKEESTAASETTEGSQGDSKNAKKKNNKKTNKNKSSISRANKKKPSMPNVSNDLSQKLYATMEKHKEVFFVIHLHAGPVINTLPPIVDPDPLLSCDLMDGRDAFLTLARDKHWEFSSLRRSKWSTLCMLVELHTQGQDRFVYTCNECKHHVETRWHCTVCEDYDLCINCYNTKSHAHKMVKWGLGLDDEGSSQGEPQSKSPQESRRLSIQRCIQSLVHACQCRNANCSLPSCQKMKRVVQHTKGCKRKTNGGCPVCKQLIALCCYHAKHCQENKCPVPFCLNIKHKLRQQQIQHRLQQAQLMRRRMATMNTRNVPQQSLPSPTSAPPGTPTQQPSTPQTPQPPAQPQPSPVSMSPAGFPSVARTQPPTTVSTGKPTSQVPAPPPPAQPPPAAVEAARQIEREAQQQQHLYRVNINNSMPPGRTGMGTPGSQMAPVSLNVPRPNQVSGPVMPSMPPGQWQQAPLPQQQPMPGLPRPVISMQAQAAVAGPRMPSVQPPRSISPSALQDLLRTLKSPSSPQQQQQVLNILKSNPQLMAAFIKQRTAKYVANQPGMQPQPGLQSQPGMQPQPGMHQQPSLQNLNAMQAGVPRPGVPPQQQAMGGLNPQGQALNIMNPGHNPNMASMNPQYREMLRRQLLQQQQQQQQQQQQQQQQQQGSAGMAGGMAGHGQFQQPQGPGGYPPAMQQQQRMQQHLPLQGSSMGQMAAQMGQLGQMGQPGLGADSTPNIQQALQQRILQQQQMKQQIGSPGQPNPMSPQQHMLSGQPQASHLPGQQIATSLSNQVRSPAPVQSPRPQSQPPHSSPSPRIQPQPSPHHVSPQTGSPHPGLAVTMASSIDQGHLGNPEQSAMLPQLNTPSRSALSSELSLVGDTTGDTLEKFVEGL

Structure (SMILES)	IC50 [1] [µM]	inhibition [2] [%]	other results
Brc1ccc(-c2ncc(OCC3CCNCC3)nc2-c2ccc(Br)cc2)cc1	5.7	72.5	IC50 [3]: 27 µM
Brc1cccc(-c2ncc(OCC3CCNCC3)nc2-c2cccc(Br)c2)c1	9.9	–	–
NCc1ccc(-c2ncc(OCC3CCNCC3)nc2-c2ccc(CN)cc2)cc1	2.8	–	inhibition (Kasumi 1 [4]): Dde; inhibition (Kasumi 1 [5]): Dde
CNCCOc1cnc(-c2ccc(Br)cc2)c(-c2ccc(Br)cc2)n1	> 10	19.6	–
c1ccc(-c2cc(OCC3CCNCC3)cnc2-c2ccccc2)cc1	46.3	–	–
NCCCCOc1cnc(-c2ccc(Br)cc2)c(-c2ccc(Br)cc2)n1	> 10	–	–
c1cc(-c2ccc(-c3ncc(OCC4CCNCC4)nc3-c3ccc(-c4ccncc4)cc3)cc2)ccn1	> 10	39	–
Nc1ccc(-c2ccc(-c3ncc(OCC4CCNCC4)nc3-c3ccc(-c4ccc(N)cc4)cc3)cc2)cc1	2.3	–	–
CCc1ccc(-c2ncc(OCC3CCNCC3)nc2-c2ccc(CC)cc2)cc1	10	55	–
CNC(=O)Nc1ccc2c(c1)CC[C@@]21OC(=O)N(CC(=O)N(Cc2ccc(F)cc2)[C@@H](C)C(F)(F)F)C1=O (single isomer, unassigned) [A-485]	–	–	EC50 (MDA-MB-231 [6]): > 10 µM; EC50 (PC-3 [7]): 2.1 µM; EC50 (LNCaP [8]): 0.26 µM; EC50 (MOLM-13 [9]): 0.35 µM; EC50 (RPMI-8226 [10]): 0.16 µM
N#Cc1ccc(-c2ncc(OCC3CCNCC3)nc2-c2ccc(Br)cc2)cc1	> 10	0	–
CN(C)Cc1ccc(-c2ncc(OCC3CCNCC3)nc2-c2ccc(CN(C)C)cc2)cc1	> 10	–	–
Fc1cc(-c2ncc(OCC3CCNCC3)nc2-c2ccc(Br)c(F)c2)ccc1Br	11.8	–	–
OCc1ccc(-c2ncc(OCC3CCNCC3)nc2-c2ccc(CO)cc2)cc1	10	48.2	–
COc1ccc(-c2ncc(OCC3CCNCC3)nc2-c2ccc(OC)cc2)cc1	> 10	38	–
N#Cc1ccc(-c2ncc(OCC3CCNCC3)nc2-c2ccc(C#N)cc2)cc1	> 10	0	–

Structure (SMILES)	IC50 [1] [µM]	inhibition [2] [%]	other results
Clc1ccc(-c2ncc(OCC3CCNCC3)nc2-c2ccc(Cl)cc2)cc1	> 10	–	–
c1cc(-c2ccc(-c3ncc(OCC4CCNCC4)nc3-c3ccc(-c4ccoc4)cc3)cc2)co1	1.4	–	IC50 [3]: 7.2 µM; IC50 (CREB-binding protein): 2.2 µM; IC50 [11]: > 100 µM; IC50 [12]: > 100 µM; inhibition (Kasumi 1 [13]): Active; inhibition (Kasumi 1 [14]): Active; inhibition (Kasumi 1 [15]): Dde; EC50 (MCF7): 5.3 µM; EC50 (PANC-1): 1.2 µM; EC50 [16]: 4.3 µM; EC50 (MOLM-13 [17]): 3.6 µM; EC50 (MV4-11): 8.7 µM; EC50 (RPMI-8226 [18]): 6.4 µM
NCCOc1cnc(-c2ccc(Br)cc2)c(-c2ccc(Br)cc2)n1	> 10	5.4	–
Brc1ccc(-c2ncc(OCC3CCNC3)nc2-c2ccc(Br)cc2)cc1 (stereo unspecified)	> 10	–	–
FC(F)(F)c1ccc(-c2ncc(OCC3CCNCC3)nc2-c2ccc(C(F)(F)F)cc2)cc1	> 10	34	–
CC(C)(C)c1ccc(-c2ncc(OCC3CCNCC3)nc2-c2ccc(C(C)(C)C)cc2)cc1	17.6	–	–
CC(=O)NCCOc1cnc(-c2ccc(Br)cc2)c(-c2ccc(Br)cc2)n1	> 10	0	–
Brc1ccc(-c2ncc(OCC3CCNCC3)nc2-c2ccc(Br)c(Br)c2)cc1Br	–	50	–
NCCCOc1cnc(-c2ccc(Br)cc2)c(-c2ccc(Br)cc2)n1	> 10	–	EC50 (MCF7): > 20 µM; EC50 (MDA-MB-231 [19]): > 20 µM; EC50 (LNCaP [20]): > 20 µM; EC50 (PC-3 [21]): > 20 µM; EC50 (PANC-1): > 20 µM; EC50 [16]: > 20 µM; EC50 (MOLM-13 [17]): > 20 µM; EC50 (MV4-11): > 20 µM; EC50 (RPMI-8226 [18]): > 20 µM
Cc1ccc(-c2ncc(OCC3CCNCC3)cc2-c2ccc(CO)cc2)cc1	62.6	–	–
O=C(O)c1cnc(-c2ccc(Br)cc2)c(-c2ccc(Br)cc2)n1	> 10	30	–
CN(C)CCCOc1cnc(-c2ccc(Br)cc2)c(-c2ccc(Br)cc2)n1	> 10	4.8	–
N#Cc1ccc(-c2nc(OCC3CCNCC3)cnc2-c2ccc(Br)cc2)cc1	> 10	21	–
Ic1ccc(-c2ncc(OCC3CCNCC3)nc2-c2ccc(I)cc2)cc1	7.8	–	–
c1ccc(-c2ccc(-c3ncc(OCC4CCNCC4)nc3-c3ccc(-c4ccccn4)cc3)cc2)nc1	> 10	37	–
CNCCCCOc1cnc(-c2ccc(Br)cc2)c(-c2ccc(Br)cc2)n1	> 10	–	–
